Laboratory results taken from ChEMBL document CHEMBL1154090, “Synthesis, spectral and biological evaluation of some new thiazolidinones and thiazoles based on t-3-alkyl-r-2,c-6-diarylpiperidin-4-ones” (2009).
Values after ≈ are worked out from the molar mass of the structure shown.

What was measured:
Candida albicans = assay: Antifungal activity against Candida albicans by broth microdilution method; assay type: functional
Klebsiella pneumoniae [1] = assay: Antibacterial activity against Klebsiella pneumoniae by broth microdilution method; assay type: functional
Rhizopus sp = assay: Antifungal activity against Rhizopus sp. by broth microdilution method
Aspergillus flavus = assay: Antifungal activity against Aspergillus flavus by broth microdilution method; assay type: functional
[2] = tested on: Mycobacterium tuberculosis; assay: Antimycobacterial activity against Mycobacterium tuberculosis H37Rv ATCC 27294 by BACTEC radiometric respiratory technique; assay type: functional
Method in brief: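 Compounds prepared as DMSO solutions and tested over 256 to 1 µg/ml, with isoniazid and rifampicin as reference drugs.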

Staphylococcus aureus [3] = assay: Antibacterial activity against Staphylococcus aureus by broth microdilution method; assay type: functional
Escherichia coli = assay: Antibacterial activity against Escherichia coli by broth microdilution method; assay type: functional
[4] = tested on: Mycobacterium tuberculosis; assay: Ratio of rifampicin MIC to drug MIC for Mycobacterium tuberculosis H37Rv ATCC 27294; assay type: functional
Rhizopus = assay: Ratio of amphotericin B MIC to drug MIC for Rhizopus sp.; assay type: functional
[5] = tested on: Mycobacterium tuberculosis; assay: Ratio of isoniazid MIC to drug MIC for Mycobacterium tuberculosis H37Rv ATCC 27294; assay type: functional
Klebsiella pneumoniae [6] = assay: Ratio of ciprofloxacin MIC to drug MIC for Klebsiella pneumoniae; assay type: functional
Staphylococcus aureus [7] = assay: Ratio of ciprofloxacin MIC to drug MIC for Staphylococcus aureus; assay type: functional

SMILES	MIC (Candida albicans)	MIC (Klebsiella pneumoniae [1])	MIC (Rhizopus sp)	MIC (Aspergillus flavus)	MIC [2]	MIC (Staphylococcus aureus [3])	MIC (Escherichia coli)	Ratio [4]	Ratio (Rhizopus)	Ratio [5]	Ratio (Klebsiella pneumoniae [6])	Ratio (Staphylococcus aureus [7])
CCOC(=O)Cc1csc(N/N=C2\CC(c3ccc(Cl)cc3)NC(c3ccc(Cl)cc3)C2C)n1 (stereo not given)	> 256 µg/mL	128 µg/mL (≈ 247 µM)	128 µg/mL (≈ 247 µM)	64 µg/mL (≈ 124 µM)	> 256 µg/mL	32 µg/mL (≈ 61.8 µM)	64 µg/mL (≈ 124 µM)	–	–	–	–	–
CCC1/C(=N/N=C2\NC(=O)CS2)CC(c2ccccc2)NC1c1ccccc1 (stereo not given)	256 µg/mL (≈ 652 µM)	> 256 µg/mL	> 256 µg/mL	> 256 µg/mL	> 256 µg/mL	128 µg/mL (≈ 326 µM)	> 256 µg/mL	–	–	–	–	–
CCOC(=O)Cc1csc(N/N=C2\CC(c3ccccc3)N(C)C(c3ccccc3)C2C)n1 (stereo not given)	256 µg/mL (≈ 553 µM)	32 µg/mL (≈ 69.2 µM)	8 µg/mL (≈ 17.3 µM)	64 µg/mL (≈ 138 µM)	16 µg/mL (≈ 34.6 µM)	16 µg/mL (≈ 34.6 µM)	128 µg/mL (≈ 277 µM)	200	1	1.56	–	–
CCOC(=O)Cc1csc(N/N=C2\CC(c3ccc(OC)cc3)NC(c3ccc(OC)cc3)C2C)n1 (stereo not given)	> 256 µg/mL	256 µg/mL (≈ 503 µM)	256 µg/mL (≈ 503 µM)	> 256 µg/mL	16 µg/mL (≈ 31.5 µM)	64 µg/mL (≈ 126 µM)	128 µg/mL (≈ 252 µM)	200	–	1.56	–	–
Cc1ccc(C2C/C(=N\N=C3/NC(=O)CS3)C(C)C(c3ccc(C)cc3)N2)cc1 (stereo not given)	> 256 µg/mL	256 µg/mL (≈ 630 µM)	256 µg/mL (≈ 630 µM)	128 µg/mL (≈ 315 µM)	64 µg/mL (≈ 157 µM)	64 µg/mL (≈ 157 µM)	128 µg/mL (≈ 315 µM)	50	–	0.39	–	–
CCOC(=O)Cc1csc(N/N=C2\CC(c3ccc(Br)cc3)NC(c3ccc(Br)cc3)C2C)n1 (stereo not given)	8 µg/mL (≈ 13.2 µM)	8 µg/mL (≈ 13.2 µM)	256 µg/mL (≈ 422 µM)	32 µg/mL (≈ 52.8 µM)	> 256 µg/mL	16 µg/mL (≈ 26.4 µM)	4 µg/mL (≈ 6.6 µM)	–	–	–	–	–
CCOC(=O)Cc1csc(N/N=C2\CC(c3ccc(C)cc3)NC(c3ccc(C)cc3)C2C)n1 (stereo not given)	> 256 µg/mL	256 µg/mL (≈ 537 µM)	128 µg/mL (≈ 269 µM)	> 256 µg/mL	> 256 µg/mL	> 256 µg/mL	128 µg/mL (≈ 269 µM)	–	–	–	–	–
CCOC(=O)Cc1csc(N/N=C2\CC(c3ccc(F)cc3)NC(c3ccc(F)cc3)C2C)n1 (stereo not given)	128 µg/mL (≈ 264 µM)	64 µg/mL (≈ 132 µM)	16 µg/mL (≈ 33 µM)	32 µg/mL (≈ 66 µM)	16 µg/mL (≈ 33 µM)	16 µg/mL (≈ 33 µM)	32 µg/mL (≈ 66 µM)	200	–	1.56	–	–
CCOC(=O)Cc1csc(N/N=C2\CC(c3ccccc3)NC(c3ccccc3)C2C)n1 (stereo not given)	> 256 µg/mL	> 256 µg/mL	> 256 µg/mL	256 µg/mL (≈ 571 µM)	64 µg/mL (≈ 143 µM)	> 256 µg/mL	128 µg/mL (≈ 285 µM)	50	–	0.39	–	–
CCOC(=O)Cc1csc(N/N=C2\CC(c3ccccc3)NC(c3ccccc3)C2CC)n1 (stereo not given)	> 256 µg/mL	> 256 µg/mL	256 µg/mL (≈ 553 µM)	> 256 µg/mL	> 256 µg/mL	128 µg/mL (≈ 277 µM)	> 256 µg/mL	–	–	–	–	–
CC1/C(=N/N=C2\NC(=O)CS2)CC(c2ccc(F)cc2)NC1c1ccc(F)cc1 (stereo not given)	16 µg/mL (≈ 38.6 µM)	4 µg/mL (≈ 9.65 µM)	16 µg/mL (≈ 38.6 µM)	8 µg/mL (≈ 19.3 µM)	128 µg/mL (≈ 309 µM)	4 µg/mL (≈ 9.65 µM)	32 µg/mL (≈ 77.2 µM)	25	–	0.19	2	1
CC1/C(=N/N=C2\NC(=O)CS2)CC(c2ccccc2)N(C)C1c1ccccc1 (stereo not given)	64 µg/mL (≈ 163 µM)	64 µg/mL (≈ 163 µM)	8 µg/mL (≈ 20.4 µM)	64 µg/mL (≈ 163 µM)	16 µg/mL (≈ 40.8 µM)	16 µg/mL (≈ 40.8 µM)	128 µg/mL (≈ 326 µM)	200	1	1.56	–	–
COc1ccc(C2C/C(=N\N=C3/NC(=O)CS3)C(C)C(c3ccc(OC)cc3)N2)cc1 (stereo not given)	64 µg/mL (≈ 146 µM)	64 µg/mL (≈ 146 µM)	128 µg/mL (≈ 292 µM)	128 µg/mL (≈ 292 µM)	32 µg/mL (≈ 73 µM)	32 µg/mL (≈ 73 µM)	32 µg/mL (≈ 73 µM)	100	–	0.78	–	–
CC1/C(=N/N=C2\NC(=O)CS2)CC(c2ccc(Br)cc2)NC1c1ccc(Br)cc1 (stereo not given)	64 µg/mL (≈ 119 µM)	8 µg/mL (≈ 14.9 µM)	16 µg/mL (≈ 29.8 µM)	32 µg/mL (≈ 59.7 µM)	16 µg/mL (≈ 29.8 µM)	8 µg/mL (≈ 14.9 µM)	16 µg/mL (≈ 29.8 µM)	200	–	1.56	–	–
CC1/C(=N/N=C2\NC(=O)CS2)CC(c2ccccc2)NC1c1ccccc1 (stereo not given)	> 256 µg/mL	64 µg/mL (≈ 169 µM)	> 256 µg/mL	64 µg/mL (≈ 169 µM)	64 µg/mL (≈ 169 µM)	64 µg/mL (≈ 169 µM)	256 µg/mL (≈ 676 µM)	50	–	0.39	–	–
CC1/C(=N/N=C2\NC(=O)CS2)CC(c2ccc(Cl)cc2)NC1c1ccc(Cl)cc1 (stereo not given)	128 µg/mL (≈ 286 µM)	128 µg/mL (≈ 286 µM)	256 µg/mL (≈ 572 µM)	128 µg/mL (≈ 286 µM)	16 µg/mL (≈ 35.8 µM)	8 µg/mL (≈ 17.9 µM)	128 µg/mL (≈ 286 µM)	200	–	1.56	–	–
C[C@@H]1[C@H](O)[C@@H](C)/C=C/C=C/C=C/C=C/C=C/C=C/C=C/[C@H](O[C@@H]2O[C@H](C)[C@@H](O)[C@H](N)[C@@H]2O)C[C@@H]2O[C@](O)(C[C@@H](O)C[C@@H](O)[C@H](O)CC[C@@H](O)C[C@@H](O)CC(=O)O[C@H]1C)C[C@H](O)[C@H]2C(=O)O [AMPHOTERICIN B]	8 µg/mL (≈ 8.66 µM)	–	16 µg/mL (≈ 17.3 µM)	8 µg/mL (≈ 8.66 µM)	–	–	–	–	–	–	–	–
O=C(O)c1cn(C2CC2)c2cc(N3CCNCC3)c(F)cc2c1=O [CIPROFLOXACIN]	–	16 µg/mL (≈ 48.3 µM)	–	–	–	8 µg/mL (≈ 24.1 µM)	–	–	–	–	–	–
NNC(=O)c1ccncc1 [ISONIAZID]	–	–	–	–	0.25 µg/mL (≈ 1.82 µM)	–	–	–	–	–	–	–
CO[C@H]1/C=C/O[C@@]2(C)Oc3c(C)c(O)c4c(O)c(c(/C=N/N5CCN(C)CC5)c(O)c4c3C2=O)NC(=O)/C(C)=C\C=C\[C@H](C)[C@H](O)[C@@H](C)[C@@H](O)[C@@H](C)[C@H](OC(C)=O)[C@@H]1C [RIFAMPIN]	–	–	–	–	32 µg/mL (≈ 38.9 µM)	–	–	–	–	–	–	–
